In ChEMBL document CHEMBL1139732, “Identification and optimisation of 5-amino-7-aryldihydro-1,4-diazepines as 5-HT2A ligands” (Bioorg Med Chem Lett, 2006):

Tests used:
[1] = target: 5-hydroxytryptamine receptor 2A (Homo sapiens, UniProt P28223); experiment: Displacement of [3H]ketanserin from human 5HT2A receptor expressed in CHOK1 cells; assay type: cell-based, CHO-K1
Summary of the method: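 Membranes from confluent CHO K1 cells expressing human 5-HT2A were incubated with [3H]ketanserin (76 Ci/mmol) for 15 min at 37 °C with shaking at 180 rpm. Buffer was 50 mM Tris pH 7.7, 0.1% ascorbate, pargyline, MgSO4 and 0.5 mM EDTA. Bound and free ligand were separated by GF/B filtration and the filters counted. Mianserin defined non-specific binding. Five-point log titrations were fitted with a four-parameter curve to give IC50 and Ki.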

[2] = target: Voltage-gated inwardly rectifying potassium channel KCNH2 (Homo sapiens, UniProt Q12809); experiment: Activity at HERG potassium channel; assay type: functional
[3] = target: T1, 5-hydroxytryptamine receptor 2C (Homo sapiens, UniProt P28335); experiment: Binding affinity to 5HT2C receptor
T1 sequence (P28335 whole entry): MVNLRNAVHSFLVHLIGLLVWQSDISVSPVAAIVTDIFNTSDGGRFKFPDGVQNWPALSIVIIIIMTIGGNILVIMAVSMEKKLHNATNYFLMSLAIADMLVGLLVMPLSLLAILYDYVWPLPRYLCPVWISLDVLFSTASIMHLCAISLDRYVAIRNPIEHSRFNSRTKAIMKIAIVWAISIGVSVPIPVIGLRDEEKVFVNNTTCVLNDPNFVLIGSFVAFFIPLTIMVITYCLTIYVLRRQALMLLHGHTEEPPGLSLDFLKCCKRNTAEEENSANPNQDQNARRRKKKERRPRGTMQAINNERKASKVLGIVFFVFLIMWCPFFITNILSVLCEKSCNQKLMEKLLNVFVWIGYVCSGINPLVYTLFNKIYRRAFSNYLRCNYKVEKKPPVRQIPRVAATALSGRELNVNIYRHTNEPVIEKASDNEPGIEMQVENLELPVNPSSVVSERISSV

[4] = target: 5-hydroxytryptamine receptor 2A (Rattus norvegicus, UniProt P14842); experiment: Binding affinity to rat 5HT2A receptor
5-hydroxytryptamine receptor 2A (Rattus norvegicus, UniProt P14842), sequence (P14842 whole entry): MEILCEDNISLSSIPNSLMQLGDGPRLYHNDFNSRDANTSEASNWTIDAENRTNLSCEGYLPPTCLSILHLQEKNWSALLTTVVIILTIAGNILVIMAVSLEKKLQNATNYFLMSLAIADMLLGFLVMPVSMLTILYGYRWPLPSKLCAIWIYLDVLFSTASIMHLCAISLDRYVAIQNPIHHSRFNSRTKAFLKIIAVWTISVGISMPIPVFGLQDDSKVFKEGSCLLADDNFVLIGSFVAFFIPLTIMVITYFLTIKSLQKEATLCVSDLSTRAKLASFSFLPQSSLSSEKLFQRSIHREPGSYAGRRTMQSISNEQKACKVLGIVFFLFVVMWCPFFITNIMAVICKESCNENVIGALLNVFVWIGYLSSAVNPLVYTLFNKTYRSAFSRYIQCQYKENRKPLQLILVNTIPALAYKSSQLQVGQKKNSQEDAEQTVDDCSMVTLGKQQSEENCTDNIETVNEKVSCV

Voltage-gated inwardly rectifying potassium channel KCNH2, sequence (Q12809 whole entry): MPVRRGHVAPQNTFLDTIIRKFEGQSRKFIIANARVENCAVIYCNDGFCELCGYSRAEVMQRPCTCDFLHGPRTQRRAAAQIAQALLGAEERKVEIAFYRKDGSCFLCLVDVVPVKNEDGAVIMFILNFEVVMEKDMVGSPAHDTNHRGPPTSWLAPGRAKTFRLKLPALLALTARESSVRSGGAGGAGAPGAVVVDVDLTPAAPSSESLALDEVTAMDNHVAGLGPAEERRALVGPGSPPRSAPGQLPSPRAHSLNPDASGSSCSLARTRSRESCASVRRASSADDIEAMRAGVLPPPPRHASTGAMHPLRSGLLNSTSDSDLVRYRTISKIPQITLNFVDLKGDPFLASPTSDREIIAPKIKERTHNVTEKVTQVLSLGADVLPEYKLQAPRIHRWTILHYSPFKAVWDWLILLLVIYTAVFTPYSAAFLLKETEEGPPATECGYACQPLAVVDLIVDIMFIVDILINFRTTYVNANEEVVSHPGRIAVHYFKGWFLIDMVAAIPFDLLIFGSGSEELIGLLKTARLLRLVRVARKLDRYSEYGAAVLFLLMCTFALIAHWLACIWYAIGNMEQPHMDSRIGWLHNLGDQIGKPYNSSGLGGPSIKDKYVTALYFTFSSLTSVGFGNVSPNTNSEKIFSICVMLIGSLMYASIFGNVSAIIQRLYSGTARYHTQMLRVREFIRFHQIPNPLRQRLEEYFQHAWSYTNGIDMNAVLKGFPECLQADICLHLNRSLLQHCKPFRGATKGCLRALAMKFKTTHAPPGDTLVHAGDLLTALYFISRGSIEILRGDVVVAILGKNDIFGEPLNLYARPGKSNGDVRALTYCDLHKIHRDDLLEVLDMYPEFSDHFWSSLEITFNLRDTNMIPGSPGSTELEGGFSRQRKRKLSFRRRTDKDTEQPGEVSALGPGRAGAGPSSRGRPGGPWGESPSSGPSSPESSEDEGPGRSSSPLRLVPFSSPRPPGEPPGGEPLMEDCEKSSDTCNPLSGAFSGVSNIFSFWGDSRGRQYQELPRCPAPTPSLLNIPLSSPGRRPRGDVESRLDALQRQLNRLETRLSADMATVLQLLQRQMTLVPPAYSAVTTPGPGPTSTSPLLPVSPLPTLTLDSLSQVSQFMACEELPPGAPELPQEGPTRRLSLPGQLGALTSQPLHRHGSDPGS
5-hydroxytryptamine receptor 2A (Homo sapiens, UniProt P28223), sequence (P28223 whole entry): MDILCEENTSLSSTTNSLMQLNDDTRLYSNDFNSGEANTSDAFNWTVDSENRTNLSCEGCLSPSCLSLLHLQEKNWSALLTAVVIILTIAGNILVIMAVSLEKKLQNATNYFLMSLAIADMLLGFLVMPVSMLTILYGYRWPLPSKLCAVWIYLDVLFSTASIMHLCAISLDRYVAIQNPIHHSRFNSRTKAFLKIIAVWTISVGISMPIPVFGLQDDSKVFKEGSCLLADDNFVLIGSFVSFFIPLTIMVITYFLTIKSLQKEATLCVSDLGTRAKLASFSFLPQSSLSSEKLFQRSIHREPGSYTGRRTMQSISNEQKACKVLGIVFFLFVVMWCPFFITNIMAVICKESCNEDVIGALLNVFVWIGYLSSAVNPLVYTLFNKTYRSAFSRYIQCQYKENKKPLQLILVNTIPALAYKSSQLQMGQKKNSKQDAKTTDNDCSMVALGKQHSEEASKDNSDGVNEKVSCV

SMILES	IC50 [1]	Activity [2]	IC50 [3]	IC50 [4]
CCN(CC)C1=NCCNC(c2ccccc2F)=C1	> 1000 nM	> 1000 nM	–	–
Cc1ccc(C2=CC(NC(C)(C)Cc3ccccc3)=NCCN2)cc1	2.4 nM	300 nM	–	–
CC(C)(C)NC1=NCCNC(c2ccc(F)cc2)=C1	21 nM	> 1000 nM	637 nM	–
CCC1(NC2=NCCNC(c3ccccc3F)=C2)CCCC1	3.6 nM	> 1000 nM	–	–
CC(C)(C)NC1=NCCNC(c2ccccc2Cl)=C1	76 nM	> 1000 nM	–	–
CCC1(NC2=NCCNC(c3ccc(F)cc3F)=C2)CCCC1	1.1 nM	> 1000 nM	27 nM	2.3 nM
Cc1ccc(C2=CC(NC(C)(C)C)=NCCN2)c(C)c1	71 nM	> 1000 nM	–	–
CCC1(NC2=NCCNC(c3ccc(F)cc3)=C2)CCCC1	0.8 nM	> 1000 nM	–	–
Cc1ccc(C2=CC(N3CCNCC3)=NCCN2)cc1	> 1000 nM	> 1000 nM	–	–
CC(C)(Cc1ccccc1)NC1=NCCNC(c2ccccc2F)=C1	3.8 nM	270 nM	–	–
CC(C)(C)NC1=NCCNC(c2ccccc2)=C1	35 nM	> 1000 nM	1050 nM	–
CCC(CC)(CC)NC1=NCCNC(c2ccc(F)cc2F)=C1	3.7 nM	> 1000 nM	86 nM	–
CCN(CC)C1=NCCNC(c2ccc(C)cc2)=C1	> 1000 nM	> 1000 nM	–	–
CC(C)(NC1=NCCNC(c2ccc(F)cc2F)=C1)C1CCC1	1.4 nM	> 1000 nM	–	–
COc1ccc(C2=CC(NC(C)(C)C)=NCCN2)cc1	534 nM	> 1000 nM	–	–
CCC(C)(CC)NC1=NCCNC(c2ccccc2F)=C1	4.5 nM	> 1000 nM	–	–
CC(C)(C)NC1=NCCNC(c2ccccc2F)=C1	18 nM	> 1000 nM	–	–
Cc1ccccc1C1=CC(NC(C)(C)C)=NCCN1	112 nM	> 1000 nM	–	–
Cc1ccc(C2=CC(N3CCOCC3)=NCCN2)cc1	> 1000 nM	> 1000 nM	–	–
CCC(C)(CC)NC1=NCCNC(c2ccc(C)cc2)=C1	14.9 nM	> 1000 nM	75 nM	–
Cc1ccc(C2=CC(NC(C)(C)C)=NCCN2)c(F)c1	14 nM	> 1000 nM	–	–
CC1(NC2=NCCNC(c3ccc(F)cc3)=C2)CCCCC1	1.6 nM	> 1000 nM	–	–
CC(C)(C)NC1=NCCNC(c2ccc(F)cc2F)=C1	11 nM	> 1000 nM	–	–
CCC(C)(CC)NC1=NCCNC(c2ccc(F)cc2)=C1	1.5 nM	> 1000 nM	16 nM	–
CC(C)(C)NC1=NCCNC(c2cccc(C(F)(F)F)c2)=C1	514 nM	> 1000 nM	–	–
Cc1ccc(C2=CC(NC(C)(C)C)=NCCN2)cc1	11 nM	> 1000 nM	–	–
CC(C)(C)NC1=NCCNC(c2ccc(C#N)cc2)=C1	2800 nM	> 1000 nM	–	–
CC(C)(C)CNC1=NCCNC(c2ccccc2F)=C1	1520 nM	> 1000 nM	–	–
